Reference: PMC5974556 (ChemistryOpen, 2018)
Values after ≈ are worked out from the molar mass of the structure shown. Marks after values point to notes of the source that are not given here.

Columns and labels:
HepG2 cells [1] = experiment: Intracellular ROS; assay type: cell-based; conditions: Homo sapiens; for activity at 1 µM: HepG2, read-out: Intracellular ROS, percentage compared to the untreated control cells (ROS/SRB), HepG2, 1 μM; for activity at 10 µM: HepG2, read-out: Intracellular ROS, percentage compared to the untreated control cells (ROS/SRB), HepG2, 10 μM
Summary of the method: (§1)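 Cells grown in DMEM+glutamax with 1% NEAA, 1% P/S and 10% FBS at 37 °C, 10% CO2. Seeded at 2×10^4 cells/well for 24 h, then confluent cells were exposed to test compound at 1 or 10 µM in serum-free medium, with NAC as control. Cells were washed, loaded with DCFH-DA for 30 min, then kept 1 h in phenol red-free DMEM. Fluorescence read at ex 485/em 535 nm, normalised to same-well SRB protein (490 nm) and given as % of untreated cells. Mean ± SD, n≥3; two-tailed t-test with unequal variances.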

HT‐29 cells [2] = experiment: Protein content; assay type: cell-based; conditions: Homo sapiens, HT-29, 72 h, read-out: HT‐29 IC50 SRB
Summary of the method: (§2)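 Seeded 2×10^4 cells per well for 24 h, then treated with or without test compound for three days, in triplicate. Fixed with 50% TCA for 1 h at 4 °C, washed and dried. Stained 30 min at 4 °C with 0.4% sulforhodamine B in 1% acetic acid, rinsed with 1% acetic acid. Dye redissolved in Tris buffer, absorbance read at 490 nm. Doxorubicin control; MTT and SRB data pooled, mean ± SD, n≥6.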

Caco‐2 cells [3] = experiment: Mitochondria activity; assay type: cell-based; conditions: Homo sapiens, Caco-2, 72 h, read-out: Caco‐2 IC50 MTT
Summary of the method: (§3)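 Cells kept in DMEM+glutamax with 1% NEAA, 1% P/S and 10% FBS at 37 °C, 10% CO2. Seeded 2×10^4 per well for 24 h, then exposed 72 h to test compound at various concentrations in serum-free medium, in triplicate. MTT (5 mg/mL in PBS) added for 2 h, formazan dissolved in DMSO, read at 570 nm. IC50 from % survival; doxorubicin control; MTT and SRB data pooled, mean ± SD, n≥6.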

HepG2 cells [4] = experiment: Protein content; assay type: cell-based; conditions: Homo sapiens, HepG2, 72 h, read-out: HepG2 IC50 SRB
Summary of the method: as §2

[5] = Ferric reducing antioxidant power; conditions: chemical antioxidant capacity, n=3
Summary of the method: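 FRAP reagent made from acetate buffer, TPTZ in ethanol and FeCl3·6H2O in dilute HCl, mixed 10:1:1, with TPTZ and iron solutions fresh daily. Sample mixed with reagent 1:9, absorbance read at 593 nm after 4 min. Values expressed as Trolox equivalents by linear regression on a Trolox standard curve; α-tocopherol positive control.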

Caco‐2 cells [6] = experiment: Intracellular ROS; assay type: cell-based, human; conditions: protein content normalization, mean±SD, n≥3
Summary of the method: as §1

HepG2 cells [7] = experiment: Mitochondria activity; assay type: cell-based; conditions: Homo sapiens, HepG2, 72 h, read-out: HepG2 IC50 MTT
Summary of the method: as §3

Caco‐2 cells [8] = experiment: Protein content; assay type: cell-based; conditions: Homo sapiens, Caco-2, 72 h, read-out: Caco‐2 IC50 SRB
Summary of the method: as §2

EA.hy926 cells [9] = experiment: Mitochondria activity; assay type: cell-based; conditions: Homo sapiens, EA.hy 926, 72 h, read-out: EA.hy926 IC50 MTT
Summary of the method: as §3

EA.hy926 cells [10] = experiment: Intracellular ROS; assay type: cell-based; conditions: Homo sapiens; for activity at 1 µM: EA.hy 926, read-out: Intracellular ROS, percentage compared to the untreated control cells (ROS/SRB), EA.hy926, 1 μM; for activity at 10 µM: EA.hy 926, read-out: Intracellular ROS, percentage compared to the untreated control cells (ROS/SRB), EA.hy926, 10 μM
Summary of the method: as §1

EA.hy926 cells [11] = experiment: Protein content; assay type: cell-based; conditions: Homo sapiens, EA.hy 926, 72 h, read-out: EA.hy926 IC50 SRB
Summary of the method: as §2

HT‐29 cells [12] = experiment: Mitochondria activity; assay type: cell-based; conditions: Homo sapiens, HT-29, 72 h, read-out: HT‐29 IC50 MTT
Summary of the method: as §3

[13] = Water solubility, shake flask method in 0.1 M phosphate buffer pH 6.8; assay type: physicochemical; conditions: 37 °C, pH 6.8, aqueous buffer, thermodynamic from solid
Summary of the method: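 Excess solid added to 1 mL sodium phosphate buffer, pH 6.8. Two conditions: 90 min sonication at 37 °C, or 30 min sonication at 37 °C, 23 h shaking at 300 rpm, then 30 min sonication. Centrifuged 14000 rpm for 5 min, filtered (0.2 µm) at 37 °C and diluted in DMSO. Quantified by LC at maximum absorbance against standard curves; independent triplicates.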

HT‐29 cells [14] = experiment: Intracellular ROS; assay type: cell-based; conditions: Homo sapiens; for activity at 1 µM: HT-29, read-out: Intracellular ROS, percentage compared to the untreated control cells (ROS/SRB), HT‐29, 1 μM; for activity at 10 µM: HT-29, read-out: Intracellular ROS, percentage compared to the untreated control cells (ROS/SRB), HT‐29, 10 μM
Summary of the method: as §1

[15] = DPPH radical‐scavenging activity assay; conditions: result in words
Summary of the method: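 DPPH diluted to 200 µM in MeOH and mixed with an equal volume of test compound in MeOH at various concentrations. Incubated 30 min in the dark at 30 °C, absorbance read at 515 nm. % inhibition corrected for sample absorbance without DPPH. EC50 from fit to the linear part of the curve. Trolox reference; at least three independent experiments.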

SMILES | IC50 (Caco‐2 cells [3]) [µM] | IC50 (HepG2 cells [4]) [µM] | Intracellular ROS, percentage compared to the untreated control cells (ROS/SRB), Caco‐2, 1 μM (Caco‐2 cells [6]) | Intracellular ROS, percentage compared to the untreated control cells (ROS/SRB), Caco‐2, 10 μM (Caco‐2 cells [6]) | IC50 (HepG2 cells [7]) [µM] | IC50 (Caco‐2 cells [8]) [µM] | solubility at 90 min [13] [µM] | solubility at 24 h [13] [µM] | activity at 1 µM (HepG2 cells [1]) [%] | activity at 10 µM (HepG2 cells [1]) [%] | IC50 (HT‐29 cells [2]) [µM] | FRAP [5] [Trolox equiv per μM] | IC50 (EA.hy926 cells [9]) [µM] | activity at 1 µM (EA.hy926 cells [10]) [%] | activity at 10 µM (EA.hy926 cells [10]) [%] | IC50 (EA.hy926 cells [11]) [µM] | IC50 (HT‐29 cells [12]) [µM] | activity at 1 µM (HT‐29 cells [14]) [%] | activity at 10 µM (HT‐29 cells [14]) [%] | DPPH radical‐scavenging activity [15]
O=C(/C=C(O)/C=C/c1cccnc1)/C=C/c1cccnc1 [compound 2, (1E,4Z,6E)‐5‐Hydroxy‐1,7‐di(pyridin‐3‐yl)hepta‐1,4,6‐trien‐3‐one] | 6.9 ± 2.5 | 10 ± 1.6 | 104.8±15.1% | 142.7±11.9^[b] % | 8.3 ± 0.7 | 7.3 ± 3.1 | 12.4 ± 0.2 (≈ 3.45 µg/mL) | 9.2 ± 0.1 (≈ 2.56 µg/mL) | 99 ± 4.6 | 90.4 ± 11.9 | 6.1 ± 3.4 | 0.03 | 7.9 ± 1.9 | 112 ± 1.6 | 116 ± 3.3 | 11.2 ± 2.8 | 8.2 ± 0.8 | 94 ± 4 | 127 ± 7.9 | no activity
O=C(/C=C(O)/C=C/c1ccc[nH]1)/C=C/c1ccc[nH]1 [compound 4, (1E,4Z,6E)‐5‐Hydroxy‐1,7‐di(1H‐pyrrol‐2‐yl)hepta‐1,4,6‐trien‐3‐one] | 7.5 ± 1.6 | 9.8 ± 1.5 | 110.2±9.5^[b] % | 124.3±8.7^[c] % | 8.2 ± 0.9 | 9.7 ± 0.6 | 84.8 ± 2.8 (≈ 21.6 µg/mL) | 74.2 ± 1.3 (≈ 18.9 µg/mL) | 75.6 ± 14.6 | 121 ± 26.1 | 9.6 ± 0.5 | 0.79 | 8.3 ± 0.9 | 295 ± 38.5 | 165 ± 18.9 | 9 ± 2.2 | 8.9 ± 0.5 | 105 ± 6.3 | 121 ± 8.7 | –
O=C(/C=C(O)/C=C/c1c[nH]c2ccccc12)/C=C/c1c[nH]c2ccccc12 [compound 3, (1E,4Z,6E)‐5‐Hydroxy‐1,7‐di(1H‐indol‐3‐yl)hepta‐1,4,6‐trien‐3‐one] | 3.3 ± 0.3 | 10.4 ± 1.5 | 95.7±7.3% | 110.3±6.5^[b] % | 10 ± 1.7 | 2.1 ± 0.6 | 19 ± 0.2 (≈ 6.73 µg/mL) | 11.1 ± 0.1 (≈ 3.93 µg/mL) | 129 ± 8 | 382 ± 34 | 15.3 ± 6.6 | 0.27 | 11.7 ± 4.6 | 111 ± 7.5 | 218 ± 20.3 | 15.2 ± 5.9 | 11.5 ± 6.7 | 141 ± 21.3 | 125 ± 12 | –

Further lines, with some results ahead:

IC50 (Caco‐2 cells [3]) [µM] | IC50 (HepG2 cells [4]) [µM] | Intracellular ROS, percentage compared to the untreated control cells (ROS/SRB), Caco‐2, 1 μM (Caco‐2 cells [6]) | Intracellular ROS, percentage compared to the untreated control cells (ROS/SRB), Caco‐2, 10 μM (Caco‐2 cells [6]) | IC50 (HepG2 cells [7]) [µM] | IC50 (Caco‐2 cells [8]) [µM] | solubility at 90 min [13] [µM] | solubility at 24 h [13] [µM] | SMILES | activity at 1 µM (HepG2 cells [1]) [%] | activity at 10 µM (HepG2 cells [1]) [%] | IC50 (HT‐29 cells [2]) [µM] | FRAP [5] [Trolox equiv per μM] | IC50 (EA.hy926 cells [9]) [µM] | activity at 1 µM (EA.hy926 cells [10]) [%] | activity at 10 µM (EA.hy926 cells [10]) [%] | IC50 (EA.hy926 cells [11]) [µM] | IC50 (HT‐29 cells [12]) [µM] | activity at 1 µM (HT‐29 cells [14]) [%] | activity at 10 µM (HT‐29 cells [14]) [%] | DPPH radical‐scavenging activity [15]
> 75 | > 75 | 102.5±2.3% | 115.4±8.5% | > 75 | > 75 | 1470 ± 24 (≈ 494 µg/mL) | 4270 ± 332 (≈ 1430 µg/mL) | O=C(/C=C(/C=C/c1cccnc1)NCCCO)/C=C/c1cccnc1 [5 f, (1E,4Z,6E)‐5‐(3‐Hydroxypropylamino)‐1,7‐di(pyridin‐3‐yl)hepta‐1,4,6‐trien‐3‐one] | 84.8 ± 2.5 | 74.4 ± 3.2 | > 75 | 0.04 | > 75 | 88.7 ± 1.6 | 102 ± 1.6 | > 75 | > 75 | 95.4 ± 1.7 | 96 ± 12.7 | –
> 75 | > 75 | 100.5±2.4% | – | > 75 | > 75 | 2460 ± 57.2 (≈ 826 µg/mL) | 5000 ± 137 (≈ 1680 µg/mL) | O=C1C=C(/C=C/c2cccnc2)N(CCCO)C(c2cccnc2)C1 (centres unmarked) [6 f, (E)‐1‐(3‐Hydroxypropyl)‐2‐(pyridin‐3‐yl)‐6‐[2‐(pyridin‐3‐yl)vinyl]‐2,3‐dihydropyridin‐4(1H)‐one] | 88.8 ± 10.4 | 106 ± 13.1 | > 75 | 0.00 | > 75 | 101 ± 1.3 | 106 ± 9.9 | > 75 | > 75 | 111 ± 8.1 | 106 ± 4.1 | –
